According to ChEMBL document CHEMBL1275331, “Discovery of a novel 5-HT(3) antagonist/5-HT(1A) agonist 3-amino-5,6,7,8-tetrahydro-2-{4-[4-(quinolin-2-yl)piperazin-1-yl]butyl}quinazolin-4(3H)-one (TZB-30878) as an orally bioavailable agent for irritable bowel syndrome” (J Med Chem, 2010):
Activity calls are given as the source filed them. The calls are words filed in the database; no cut-off is given here.

Columns and labels:
[1] = system: Rattus norvegicus; assay: […] activity in rat assessed as inhibition of 5HT-induced bradycardia at 10 ug/kg, iv by von Benzold-Jarisch reflex assay; assay type: functional
[2] = system: Rattus norvegicus; assay: Induction of 5HT1A receptor-mediated behavioral activity in rat assessed as appearance of flat body posture at 10 mg/kg, iv after 30 mins; assay type: functional, organism-based; design: dose 10 mg/kg
Outline: (§1)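 Rats were conditioned to test procedures over 2 weeks and acclimated to the test cage for 1 h. Vehicle was saline containing diluted HCl. Lower lip retraction and flat body posture were scored on a 0–3 scale at 5, 10, 20 and 30 min after dosing.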

[3] = molecular target: T1, 5-hydroxytryptamine receptor 3A (Homo sapiens, UniProt P46098); assay: Displacement of [3H]BRL-43694 from human 5HT3 receptor expressed in HEK293 cells by liquid scintillation counting; assay type: cell-based
T1 sequence (P46098 whole entry): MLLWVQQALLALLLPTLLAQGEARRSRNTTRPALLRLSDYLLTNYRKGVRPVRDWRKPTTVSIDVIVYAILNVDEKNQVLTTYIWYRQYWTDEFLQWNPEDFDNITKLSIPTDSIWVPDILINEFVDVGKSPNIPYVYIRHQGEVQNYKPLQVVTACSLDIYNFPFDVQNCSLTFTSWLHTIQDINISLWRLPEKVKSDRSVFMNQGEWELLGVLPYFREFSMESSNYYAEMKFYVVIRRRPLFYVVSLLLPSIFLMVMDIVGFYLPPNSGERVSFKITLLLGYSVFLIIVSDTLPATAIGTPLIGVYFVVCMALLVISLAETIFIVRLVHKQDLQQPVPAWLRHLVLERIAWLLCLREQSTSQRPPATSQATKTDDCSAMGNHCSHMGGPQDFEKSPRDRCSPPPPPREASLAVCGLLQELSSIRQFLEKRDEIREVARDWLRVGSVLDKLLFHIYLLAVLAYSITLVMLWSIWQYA
Outline: (§2)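 HEK-293 membranes expressing human 5-HT3 were incubated with 0.5 nmol/L [3H]BRL-43694 (final) for 60 min at 25 °C. Buffer: 50 mM Tris-HCl, 5 mM MgCl2, 1 mM EDTA, pH 7.5. Compound came from 270 μmol/L DMSO stock, diluted in buffer. Filtration was through GF/B presoaked in 0.5% polyethyleneimine, with two cold Tris washes. Run in duplicate or triplicate; percent inhibition calculated.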

[4] = molecular target: T2, 5-hydroxytryptamine receptor 1A (Homo sapiens) (UniProt P08908); assay: Agonist activity at human cloned 5HT1A receptor expressed in CHO cells assessed as stimulation of [35S]GTPgammaS binding at 900 uL after 30 mins by liquid scintillation counting; assay type: functional, cell-based
T2 sequence (whole entry): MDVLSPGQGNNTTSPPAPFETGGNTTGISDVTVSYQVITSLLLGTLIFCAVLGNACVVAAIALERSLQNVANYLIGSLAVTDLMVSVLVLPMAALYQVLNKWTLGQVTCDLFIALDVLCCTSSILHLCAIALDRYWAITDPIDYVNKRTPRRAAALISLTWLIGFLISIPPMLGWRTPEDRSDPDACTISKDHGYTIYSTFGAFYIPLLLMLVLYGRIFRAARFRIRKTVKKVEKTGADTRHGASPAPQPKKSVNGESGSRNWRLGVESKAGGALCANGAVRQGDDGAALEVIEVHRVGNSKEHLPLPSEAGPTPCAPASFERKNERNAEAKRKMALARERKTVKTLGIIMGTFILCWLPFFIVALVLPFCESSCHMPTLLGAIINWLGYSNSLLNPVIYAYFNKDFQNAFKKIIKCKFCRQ
Outline: (§3)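 Membranes from CHO cells expressing human 5-HT1A were diluted in 20 mM HEPES/3 mM MgCl2/120 mM NaCl, pH 7.4. They were preincubated with 20 μM GDP and test drug for 20 min at 30 °C, then held on ice for 15 min. [35S]GTPγS (100 pM) was added for 30 min at 30 °C. Samples were filtered, washed with cold HEPES/MgCl2 buffer, and bound radioactivity counted; EC50 and Emax reported.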

[5] = Ratio of drug level in brain to blood in Sprague-Dawley rat at 3 mg/kg, po after 4 hrs; assay type: ADME, organism-based; design: dose 3 mg/kg, route oral
Outline: (§4)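 Rats dosed 3 mg/kg orally; total compound levels measured in brain and blood at 2, 4 and 8 h, brain/blood ratio derived. Mean ± SD of three rats.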

[6] = Ratio of drug level in brain to blood in Sprague-Dawley rat at 3 mg/kg, po after 8 hrs; assay type: ADME, organism-based; design: dose 3 mg/kg, route oral; outline: as §4
[7] = Drug level in Sprague-Dawley rat blood at 3 mg/kg, po after 4 hrs by HPLC analysis; assay type: ADME, organism-based; design: dose 3 mg/kg, route oral; conditions: whole blood, read-out: Drug uptake
Outline: (§5)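 Total compound concentration was measured in brain and blood at 2, 4 and 8 h after a single oral 3 mg/kg dose. Brain/blood ratio was also derived. Values are mean ± SD of three rats.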

[8] = molecular target: T3, 5-hydroxytryptamine receptor 1A (Homo sapiens, UniProt P08908); assay: Agonist activity at human cloned 5HT1A receptor expressed in CHO cells assessed as stimulation of [35S]GTPgammaS binding after 30 mins by liquid scintillation counting; assay type: functional, cell-based; outline: as §3
T3 sequence (P08908 whole entry): T2 sequence (whole entry)

[9] = Ratio of drug level in brain to blood in Sprague-Dawley rat at 3 mg/kg, po after 2 hrs; assay type: ADME, organism-based; design: dose 3 mg/kg, route oral; outline: as §4
[10] = Drug level in Sprague-Dawley rat brain at 3 mg/kg, po after 4 hrs by HPLC analysis; assay type: ADME, organism-based; design: dose 3 mg/kg, route oral; conditions: read-out: Drug uptake; outline: as §5
[11] = system: Rattus norvegicus; assay: Induction of 5HT1A receptor-mediated lower lip retraction behavior in rat at 10 mg/kg, iv after 30 mins; assay type: functional, organism-based; design: dose 10 mg/kg; outline: as §1
[12] = molecular target: Adrenergic receptor alpha-1 (Rattus norvegicus) (UniProt P15823+P23944+P43140); assay: Inhibition of rat alpha1 adrenergic receptor at 0.1 uM
[13] = Drug level in Sprague-Dawley rat brain at 3 mg/kg, po after 8 hrs by HPLC analysis; assay type: ADME, organism-based; design: dose 3 mg/kg, route oral; conditions: read-out: Drug uptake; outline: as §5
[14] = system: Rattus norvegicus; assay: Effect on 5HT1A receptor-mediated hypothermic effect in rat assessed as change in rectal temperature at 10 mg/kg, iv after 30 mins; assay type: functional, organism-based; design: dose 10 mg/kg
Outline: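 Rats were conditioned over 2 weeks and acclimated to the cage for 1 h before dosing (vehicle: saline with diluted HCl). Rectal temperature was recorded with a thermistor probe inserted 3 cm, before and 30 min after administration. The change in temperature was reported.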

[15] = molecular target: T4, 5-hydroxytryptamine receptor 3A (Cavia porcellus) (UniProt O70212); assay: Inhibition of 5HT3 receptor-mediated contraction of guinea pig ileum at 1 umol/L after 20 mins relative to control; assay type: tissue-based
T4 sequence (whole entry): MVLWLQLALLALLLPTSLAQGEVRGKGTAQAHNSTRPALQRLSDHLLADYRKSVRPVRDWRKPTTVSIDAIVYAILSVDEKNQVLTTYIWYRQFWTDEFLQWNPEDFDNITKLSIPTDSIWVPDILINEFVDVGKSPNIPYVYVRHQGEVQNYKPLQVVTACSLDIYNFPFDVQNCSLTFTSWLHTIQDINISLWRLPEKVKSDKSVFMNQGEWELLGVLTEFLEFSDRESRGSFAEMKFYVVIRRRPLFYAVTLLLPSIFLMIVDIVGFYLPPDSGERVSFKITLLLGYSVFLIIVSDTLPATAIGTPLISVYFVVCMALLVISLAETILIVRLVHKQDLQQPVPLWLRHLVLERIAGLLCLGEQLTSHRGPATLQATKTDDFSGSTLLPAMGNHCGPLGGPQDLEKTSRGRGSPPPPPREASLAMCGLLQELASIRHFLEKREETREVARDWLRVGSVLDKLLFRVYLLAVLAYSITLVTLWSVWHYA
Outline: (§6)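 Ileum strips in Tyrode solution at 37 °C, gassed 5% CO2/95% O2, isotonic contractions under 1 g load. After at least 3 stable contractions to 10 μM 2-methyl-5-HT, tissue exposed to compound or DMSO vehicle for 20 min, then 10 μM 2-methyl-5-HT re-added; contraction expressed as % inhibition of control.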

[16] = Drug level in Sprague-Dawley rat brain at 3 mg/kg, po after 2 hrs by HPLC analysis; assay type: ADME, organism-based; design: dose 3 mg/kg, route oral; conditions: read-out: Drug uptake; outline: as §5
[17] = Drug level in Sprague-Dawley rat blood at 3 mg/kg, po after 2 hrs by HPLC analysis; assay type: ADME, organism-based; design: dose 3 mg/kg, route oral; conditions: whole blood, read-out: Drug uptake; outline: as §5
[18] = molecular target: T3, 5-hydroxytryptamine receptor 1A; assay: Displacement of [3H]8-OH-DPAT from human 5HT1A receptor expressed in CHO cells by liquid scintillation counting; assay type: cell-based
Outline: (§7)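 CHO-cell membranes with human 5-HT1A were incubated with 0.25 nmol/L [3H]8-OH-DPAT (final) for 60 min at 27 °C. Buffer: 50 mM Tris-HCl, 10 mM MgSO4, 0.5 mM EDTA, 0.1% ascorbic acid, pH 7.4. Compound came from 270 μmol/L DMSO stock, diluted in buffer. Filtration was through GF/C presoaked in 0.3% polyethyleneimine, with two cold Tris washes. Run in duplicate or triplicate; percent inhibition of binding calculated.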

[19] = molecular target: 5-hydroxytryptamine receptor 2A (Rattus norvegicus) (UniProt P14842); assay: Inhibition of rat 5HT2 receptor AT 0.1 uM
[20] = Drug level in Sprague-Dawley rat blood at 3 mg/kg, po after 8 hrs by HPLC analysis; assay type: ADME, organism-based; design: dose 3 mg/kg, route oral; conditions: whole blood, read-out: Drug uptake; outline: as §5
[21] = molecular target: T5, 5-hydroxytryptamine receptor 3A (Homo sapiens) (UniProt P46098); assay: Displacement of [3H]BRL-43694 from human 5HT3 receptor expressed in HEK293 cells at 100 nM by liquid scintillation counting; assay type: cell-based; outline: as §2
T5 sequence (whole entry): T1 sequence (P46098 whole entry)

[22] = molecular target: T2, 5-hydroxytryptamine receptor 1A (Homo sapiens); assay: Displacement of [3H]8-OH-DPAT from human 5HT1A receptor expressed in CHO cells at 100 nM by liquid scintillation counting; assay type: cell-based; outline: as §7
[23] = molecular target: T5, 5-hydroxytryptamine receptor 3A (Homo sapiens); assay: Displacement of [3H]BRL-43694 from human 5HT3 receptor expressed in HEK293 cells at 1000 nM by liquid scintillation counting; assay type: cell-based; outline: as §2
[24] = molecular target: T2, 5-hydroxytryptamine receptor 1A (Homo sapiens); assay: Displacement of [3H]8-OH-DPAT from human 5HT1A receptor expressed in CHO cells at 1000 nM by liquid scintillation counting; assay type: cell-based; outline: as §7
[25] = molecular target: T4, 5-hydroxytryptamine receptor 3A (Cavia porcellus); assay: Inhibition of 5HT3 receptor-mediated contraction of guinea pig ileum at 0.1 umol/L after 20 mins relative to control; assay type: tissue-based; outline: as §6

Sequence of 5-hydroxytryptamine receptor 2A (Rattus norvegicus) (P14842 whole entry): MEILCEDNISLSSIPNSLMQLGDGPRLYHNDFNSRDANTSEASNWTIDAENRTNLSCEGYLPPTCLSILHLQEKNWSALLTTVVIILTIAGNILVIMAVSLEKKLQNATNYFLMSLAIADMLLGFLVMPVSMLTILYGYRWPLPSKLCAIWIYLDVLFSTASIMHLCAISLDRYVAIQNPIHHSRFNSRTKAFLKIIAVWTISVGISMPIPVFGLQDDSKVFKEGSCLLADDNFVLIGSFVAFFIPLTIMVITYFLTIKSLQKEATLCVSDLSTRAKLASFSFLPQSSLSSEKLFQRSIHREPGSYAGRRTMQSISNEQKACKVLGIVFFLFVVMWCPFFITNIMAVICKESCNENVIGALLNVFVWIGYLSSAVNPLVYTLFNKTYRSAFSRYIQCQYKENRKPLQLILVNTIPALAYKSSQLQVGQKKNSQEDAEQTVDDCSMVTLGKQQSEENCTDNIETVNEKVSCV

| Compound | inhibition in vivo at 0.01 mg/kg [1] [%] | Activity [2] | IC50 [3] [nM] | Emax [4] [%] | Kp at 4 h [5] | Kp at 8 h [6] | concentration at 4 h [7] [nM] | EC50 [8] [nM] | Kp at 2 h [9] | concentration at 4 h [10] [nM] | Activity [11] | concentration at 8 h [13] [nM] | deltaT [14] [°C] | inhibition [15] [%] | concentration at 2 h [16] [nM] | concentration at 2 h [17] [nM] | IC50 [18] [nM] | concentration at 8 h [20] [nM] | inhibition [25] [%] | also measured |
| --- | --- | --- | --- | --- | --- | --- | --- | --- | --- | --- | --- | --- | --- | --- | --- | --- | --- | --- | --- | --- |
| Nn1c(CCCCN2CCN(c3ccc4ccccc4n3)CC2)nc2ccccc2c1=O | 21.9 | Active | 45.7 | 94.7 | 6.59 | 7.65 | 55.5 | 30.7 | 7.11 | 367 | Active | 204 | -1.9 | 90.1 | 685 | 97.4 | < 10 | 28.3 | – | inhibition [12]: 63%; inhibition [19]: 78% |
| Nn1c(=O)c2c(nc1[C@H]1CC[C@H](N3CCN(c4ccc5ccccc5n4)CC3)CC1)CCCC2 | – | – | – | – | – | – | – | – | – | – | – | – | – | – | – | – | – | – | – | inhibition [21]: 1.4%; inhibition [22]: 76.9%; inhibition [23]: 18.4%; inhibition [24]: 96.3% |
| CC(=O)N1CCc2c(sc3nc(SCCCN4CCN(c5ccc6ccccc6n5)CC4)n(N)c(=O)c23)C1 | 77 | Active | 77.6 | 84.8 | 0.357 | 0.338 | 36.1 | 2.5 | 0.332 | 12.9 | Active | 2.96 | -0.1 | 97.6 | 18.7 | 56 | 2.5 | 8.98 | 79.9 | – |
| Nn1c(SCCCN2CCN(c3ccc4ccccc4n3)CC2)nc2c(c1=O)CCCC2 | – | – | 63.8 | 90.3 | 3.05 | 2.53 | 10.6 | 182 | 2.99 | 32.2 | – | 13 | – | 95.1 | 63.1 | 21.2 | 5.6 | 5.17 | 80 | – |
